# Experiments:
# Influenza A virus [1] = experiment: microbe, parasite or virus in culture; conditions: MDCK, 72 h
# Influenza A virus [2] = experiment: Antiviral activity against Influenza A virus (A/California/04/2009(H1N1)) infected in MDCK cells from Mill Hill assessed as inhibition of viral replication after 3 days by microscopic analysis using crystal violet stain; format: functional
# Influenza A virus [3] = experiment: Antiviral activity against Influenza A virus (A/Washington/29/2009(H1N1)) infected in MDCK cells from Mill Hill assessed as log reduction in viral titer at 128 uM after 24 hrs by immunofluorescent assay; format: functional
# Outline: (§1)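 Yield reduction in MDCK-ATCC or MDCK-Mill Hill cells infected at MOI ∼0.01. Adsorption 1 h at 4°C, washed, then DMEM with 2 μg/ml TPCK-trypsin and drug. At 24 h, supernatants were titrated by immunofluorescent focus assay on MDCK cells with anti-NP monoclonals and FITC secondary. Titres as log10 FFU per 100 μl; detection limit <10 FFU. Quadruplicate, mean ± SD.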
# Influenza A virus [4] = experiment: Antiviral activity against sInfluenza A virus (A/California/04/2009(H1N1)) infected in MDCK cells from Mill Hill assessed as log reduction in viral titer at 42.7 uM after 24 hrs by immunofluorescent assay; format: functional
# Outline: (§2)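 MDCK cells (ATCC or Mill Hill) infected with 2009 pandemic H1N1 at MOI ~0.01, 1 h adsorption at 4°C, washed. DMEM with 2 μg/ml TPCK-trypsin plus drug for 24 h at 37°C. Supernatants titrated on MDCK cells by focus formation: methanol/acetic acid fixation, anti-nucleoprotein MAbs, FITC secondary, foci counted. Titre as log10 FFU per 100 μl; detection limit <10 FFU; quadruplicate wells.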
# Influenza A virus [5] = experiment: Antiviral activity against Influenza A virus (A/Mexico/4604/2009(H1N1)) infected in MDCK cells from ATCC assessed as log reduction in viral titer at 4.7 uM after 24 hrs by immunofluorescent assay; format: functional
# Outline: as §1
# Influenza A virus [6] = experiment: Antiviral activity against Influenza A virus (A/Mexico/4604/2009(H1N1))infected in MDCK cells from Mill Hill assessed as log reduction in viral titer at 4.7 uM after 24 hrs by immunofluorescent assay; format: functional
# Outline: as §1
# Influenza A virus [7] = experiment: Antiviral activity against Influenza A virus (A/California/04/2009(H1N1)) infected in MDCK cells from Mill Hill assessed as log reduction in viral titer at 1.6 uM after 24 hrs by immunofluorescent assay; format: functional
# Outline: as §1
# Influenza A virus [8] = experiment: Antiviral activity against adamantane-, oseltamivir-, zanamivir-susceptible Influenza A virus (A/Georgia/17/2006(H1N1)) infected in MDCK cells assessed as inhibition of viral replication after 3 days by microscopic analysis using crystal violet stain; format: functional, organism-based; conditions: 72 h
# Outline: (§3)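 Confluent MDCK-ATCC monolayers infected with virus diluted to give 15–45 plaques/well. Adsorption 1 h at 37°C without drug, then washed. Overlaid with 0.8% agarose in MEM containing drug plus TPCK-trypsin: 3 μg/ml for seasonal viruses, 2 μg/ml for 2009 A(H1N1). Incubated 3 days at 37°C, 5% CO2. Ethanol-fixed, crystal violet-stained, plaques counted. EC50 by curve fit; duplicates on three occasions, mean ± SD.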
# Influenza A virus [9] = experiment: Antiviral activity against Influenza A virus (A/Mexico/4604/2009(H1N1)) infected in MDCK cells from ATCC assessed as log reduction in viral titer at 128 uM after 24 hrs by immunofluorescent assay; format: functional
# Outline: as §1
# Influenza A virus [10] = experiment: Antiviral activity against Influenza A virus (A/Illinois/10/2009(H1N1)) infected in MDCK cells from ATCC assessed as log reduction in viral titer at 14.2 uM after 24 hrs by immunofluorescent assay; format: functional
# Outline: as §1
# Influenza A virus [11] = experiment: microbe, parasite or virus in culture; conditions: (A/duck/Vietnam/NCVD93/2007 clade 2.3.4 (H5N1)), MDCK, 72 h
# Influenza A virus [12] = experiment: Antiviral activity against Influenza A virus (A/Illinois/10/2009(H1N1)) infected in MDCK cells from ATCC assessed as log reduction in viral titer at 4.7 uM after 24 hrs by immunofluorescent assay; format: functional
# Outline: as §1
# Influenza A virus [13] = experiment: microbe, parasite or virus in culture; conditions: (A/Ecuador/5179/2008(H1N1)), MDCK, 72 h
# Influenza A virus [14] = experiment: Antiviral activity against Influenza A virus (A/Mexico/4604/2009(H1N1)) infected in MDCK cells from Mill Hill assessed as log reduction in viral titer at 128 uM after 24 hrs by immunofluorescent assay; format: functional
# Outline: as §1
# Influenza A virus [15] = experiment: microbe, parasite or virus in culture; conditions: MDCK, 72 h; remark: listed apart in the source
# Influenza A virus [16] = experiment: Antiviral activity against sInfluenza A virus (A/California/04/2009(H1N1)) infected in MDCK cells from ATCC assessed as log reduction in viral titer at 42.7 uM after 24 hrs by immunofluorescent assay; format: functional
# Outline: as §2
# Influenza A virus [17] = experiment: Antiviral activity against sInfluenza A virus (A/California/04/2009(H1N1))infected in MDCK cells from ATCC assessed as log reduction in viral titer at 14.2 uM after 24 hrs by immunofluorescent assay; format: functional
# Outline: as §2
# Influenza A virus [18] = experiment: Antiviral activity against Influenza A virus (A/California/04/2009(H1N1)) infected in MDCK cells from ATCC assessed as log reduction in viral titer at 1.6 uM after 24 hrs by immunofluorescent assay; format: functional
# Outline: as §1
# Influenza A virus [19] = experiment: Antiviral activity against Influenza A virus (A/Illinois/10/2009(H1N1)) infected in MDCK cells from Mill Hill assessed as log reduction in viral titer at 14.2 uM after 24 hrs by immunofluorescent assay; format: functional
# Outline: as §1
# Influenza A virus [20] = experiment: Antiviral activity against Influenza A virus (A/Mexico/4604/2009(H1N1)) infected in MDCK cells from ATCC assessed as log reduction in viral titer at 42.7 uM after 24 hrs by immunofluorescent assay; format: functional
# Outline: as §1
# Influenza A virus [21] = experiment: Antiviral activity against Influenza A virus (A/Mexico/4604/2009(H1N1)) infected in MDCK cells from ATCC assessed as inhibition of viral replication after 3 days by microscopic analysis using crystal violet stain; format: functional
# Outline: as §3
# Influenza A virus [22] = experiment: Antiviral activity against sInfluenza A virus (A/Washington/29/2009(H1N1)) infected in MDCK cells from ATCC assessed as log reduction in viral titer at 128 uM after 24 hrs by immunofluorescent assay; format: functional, Influenza A virus (A/Washington/29/2009(H1N1))
# Outline: as §2
# Influenza A virus [23] = experiment: Antiviral activity against Influenza A virus (A/Illinois/10/2009(H1N1)) infected in MDCK cells from ATCC assessed as log reduction in viral titer at 42.7 uM after 24 hrs by immunofluorescent assay; format: functional
# Outline: as §1
# Influenza A virus [24] = experiment: Antiviral activity against Influenza A virus (A/Illinois/10/2009(H1N1)) infected in MDCK cells from Mill Hill assessed as log reduction in viral titer at 42.7 uM after 24 hrs by immunofluorescent assay; format: functional
# Outline: as §1
# Influenza A virus [25] = experiment: Antiviral activity against sInfluenza A virus (A/Washington/29/2009(H1N1)) infected in MDCK cells from ATCC assessed as log reduction in viral titer at 4.7 uM after 24 hrs by immunofluorescent assay; format: functional, Influenza A virus (A/Washington/29/2009(H1N1))
# Outline: as §2
structure (smiles),measurement,setting,value
NC(=O)c1nc(F)cnc1O [FAVIPIRAVIR],EC50,Influenza A virus [1],960 nM
same,log10FFU,Influenza A virus [2],3.75
same,log10FFU,Influenza A virus [3],<1
same,log10FFU,Influenza A virus [4],<1
same,log10FFU,Influenza A virus [5],3.5
same,log10FFU,Influenza A virus [6],6.2
same,log10FFU,Influenza A virus [7],4.1
same,EC50,Influenza A virus [8],1460 nM
same,log10FFU,Influenza A virus [9],<1
same,log10FFU,Influenza A virus [10],3.1
same,EC50,Influenza A virus [11],1590 nM
same,log10FFU,Influenza A virus [12],4.4
same,EC50,Influenza A virus [13],2480 nM
same,log10FFU,Influenza A virus [14],<1
same,EC50,Influenza A virus [15],380 nM
same,log10FFU,Influenza A virus [16],<1
same,log10FFU,Influenza A virus [17],<1
same,log10FFU,Influenza A virus [18],2.7
same,log10FFU,Influenza A virus [19],1.8
same,log10FFU,Influenza A virus [20],1.8
same,log10FFU,Influenza A virus [21],0.35
same,log10FFU,Influenza A virus [22],1
same,log10FFU,Influenza A virus [23],2.1
same,log10FFU,Influenza A virus [24],1.7
same,log10FFU,Influenza A virus [25],3.9

# — ChEMBL document CHEMBL1671691 (Antimicrob Agents Chemother, 2010)
